Experimental data: publication PMC8204328 (ACS Pharmacology & Translational Science, 2021)

Columns and labels:
lean wild-type mice = assay: Upper GI motility; format: in vivo, mouse
In short: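 Upper gastrointestinal motility by charcoal transit in lean wild-type mice. The CB1R agonist ACEA is given intraperitoneally at 10 mg/kg, with or without test compound. Test compound is also given without agonist to assess motility alone.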

[1] = test system: C2C12 mouse muscle myotubes; assay: Insulin-induced Akt-2 phosphorylation in C2C12 myotubes; format: cell-based; details: 100 nM insulin; CP-55940 5 μM
In short: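 Cultured C2C12 mouse muscle myotubes, mock- or βArr2-siRNA-transfected, exposed to 100 nM insulin with or without the CB1R agonist CP-55940 (5 μM) and test compound (100 nM). Akt phosphorylation by Western blot, β-actin loading control, densitometry quantification; each treatment in duplicate cell aliquots.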

[2] = test system: M384S, I105A and M109A mutant hCB1R; assay: CP55,940-induced βArr2 recruitment in HEK cells expressing mutant hCB1R; format: cell-based, human; details: mutations M384S
hCB1R = hCB1R (Homo sapiens, UniProt P21554); format: cell-based
Chain of hCB1R (P21554 whole entry): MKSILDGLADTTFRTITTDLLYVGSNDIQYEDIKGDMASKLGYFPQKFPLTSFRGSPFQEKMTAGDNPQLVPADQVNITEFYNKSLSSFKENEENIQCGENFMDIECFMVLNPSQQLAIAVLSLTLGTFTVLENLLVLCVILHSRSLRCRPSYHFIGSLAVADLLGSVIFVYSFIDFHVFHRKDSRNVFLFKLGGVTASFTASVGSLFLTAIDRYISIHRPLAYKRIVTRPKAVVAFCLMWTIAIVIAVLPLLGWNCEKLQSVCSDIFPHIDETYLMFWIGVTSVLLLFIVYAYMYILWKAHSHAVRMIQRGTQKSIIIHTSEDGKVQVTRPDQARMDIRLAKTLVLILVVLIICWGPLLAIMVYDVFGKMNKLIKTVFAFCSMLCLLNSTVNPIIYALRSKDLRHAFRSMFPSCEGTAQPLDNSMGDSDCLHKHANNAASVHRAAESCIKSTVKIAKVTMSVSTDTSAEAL

[3] = acute oral 3 mg/kg, male wild-type mice; cited from earlier work
mice [4] = assay: Elevated plus maze test; format: in vivo, mouse
In short: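 The elevated plus maze scores anxiety-like behavior in male wild-type mice after acute oral dosing or 28 days of daily oral dosing with test compound or reference antagonist. Mean ± SEM of 4–6 independent experiments.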

mice [5] = assay: Hyperambulatory activity in drug-naïve mice; format: in vivo, mouse; details: single oral 3 mg/kg, βArr2-KO mice and wild-type littermates

Compound: CCCCC/C=C\C/C=C\C/C=C\C/C=C\CCCC(=O)NCCCl [ACEA, arachidonoyl chloroethylamine]
- inhibition of upper GI motility (lean wild-type mice; 10 mg/kg intraperitoneal, lean wild-type mice): 60%
- inhibition of upper GI motility, wild-type versus βArr2-KO mice (lean wild-type mice; ACEA alone): to the same extent

Compound: CCCCCCC(C)(C)c1ccc([C@@H]2C[C@H](O)CC[C@H]2CCCO)c(O)c1 [CP-55940]
- effect on insulin-induced Akt-2 phosphorylation [1]: significantly inhibited
- CP-55940-induced βArr2 recruitment at mutant hCB1R [2]: suppression

Compound: CN=C(NS(=O)(=O)c1ccc(Cl)cc1)N1C[C@H](c2ccccc2)C(c2ccc(Cl)cc2)=N1 [ibipinabant]
- bias (G/βArr) (hCB1R): ≈ 2
- brain/plasma ratio [3]: 22%

Compound: Cc1c(C(=O)NN2CCCCC2)nn(-c2ccc(Cl)cc2Cl)c1-c1ccc(Cl)cc1 [rimonabant]
- anxiogenic behavior, elevated plus maze (mice [4]; acute oral, MRI-1891 up to 30 mg/kg, rimonabant 3 mg/kg): highly anxiogenic
- anxiogenic behavior, elevated plus maze (mice [4]; chronic 28 days, MRI-1891 1 and 10 mg/kg/day, rimonabant 3 mg/kg/day): induced strong anxiety
- anxiogenic response, elevated plus maze (mice [4]; single oral 3 mg/kg, βArr2-KO mice and wild-type littermates): identical, strong anxiogenic responses in both strains
- hyperambulatory activity (mice [5]): similar, long-lasting hyperambulatory activity
- upper GI motility in the absence of CB1R agonist (in vivo inverse agonism) (lean wild-type mice; MRI-1891 3 and 10 mg/kg): similar
